Source: PubChem
The list is not random: actives were taken first. Their share in the collection is about 3.8%.
KCNK9 inh – KCNK9 potassium channel inhibitors, primary screen, HEK293 cells, thallium flux. FluxOR thallium flux fluorescence; hits give low values. B-score at 10 µM. actives 1.2% (n = 310,000);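 active means ratio B-score over 3 SD below the library mean, with starting fluorescence within 5 SD of its mean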;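 further: negative B-score means less thallium flux so channel inhibition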
KCNK3 inh – human KCNK3 channel inhibitors, primary screen, CHO cells, FluxOR thallium flux, B-score | B-score at 10 µM | Potassium channel subfamily K member 3 (Homo sapiens), O14649 | actives 0.84% (n = 340,000) | FluxOR fluorescence; hits give low values;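 active means B-score under library mean minus 4 SD, starting fluorescence ratio at most library mean plus 5 SD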;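 further: more negative B-score means stronger inhibition of thallium flux through KCNK3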
KCNQ1 pot – potentiators or activators of KCNQ1 channel, primary screen, cell-based, thallium flux, high-throughput; Potassium voltage-gated channel subfamily KQT member 1 (Homo sapiens), P51787; B-score at 10 µM; AID 2648, 2010; actives 0.35% (n = 310,000); CHO-K1 KCNQ1, thallium flux FluxOR fluorescence; hits give high values;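 active means fluorescence ratio B-score, a plate-corrected score, at least three library SD, with initial intensity B-score within 5 SD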
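System: CHO-K1 cells stably expressing KCNQ1 / Medium: assay buffer for compound exposure, DMSO matched across wells / Reagent: thallium- and potassium-containing depolarizing buffer / Compound: one concentration, matched DMSO / Incubation: 20 min compound pretreatment at room temperature / Measured by: kinetic FluxOR fluorescence, 10 s baseline plus 110 s post-stimulus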
hERG rescue – hERG rescue from dofetilide block, primary screen, cell-based, CHO-hERG, FluxOR thallium flux, dofetilide IC70; Voltage-gated inwardly rectifying potassium channel KCNH2 (Homo sapiens), Q12809; dofetilide IC70 present; AID 1511, 2009; actives 0.51% (n = 310,000); activation (rescue from dofetilide block), less the hit threshold, % at 10 µM;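 active means activation above the mean of controls blocked by dofetilide plus 5 SD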;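 further: thallium influx through hERG after potassium depolarization seen as dye fluorescence rise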
Kir21 block – inhibitors of mouse Kir2.1 inward-rectifier potassium channel | Inward rectifier potassium channel 2 (Mus musculus), P35561 | HEK293-Kir2.1, FluxOR thallium flux fluorescence; hits give low values | B-score at 10 µM | actives 0.85% (n = 310,000) | AID 1672, 2009;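 active means fluorescence ratio B-score at or below minus 3 SD of library scores, with starting-brightness B-score within 2 SD, cut at about -4.2 in these data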;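 further: channel flux triggered by added potassium and thallium sulfate stimulus; B-score of peak minus minimum fluorescence over baseline after thallium stimulus; more negative B-score means stronger Kir2.1 block with less thallium influx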
Target sequence (P35561 whole entry, looked up): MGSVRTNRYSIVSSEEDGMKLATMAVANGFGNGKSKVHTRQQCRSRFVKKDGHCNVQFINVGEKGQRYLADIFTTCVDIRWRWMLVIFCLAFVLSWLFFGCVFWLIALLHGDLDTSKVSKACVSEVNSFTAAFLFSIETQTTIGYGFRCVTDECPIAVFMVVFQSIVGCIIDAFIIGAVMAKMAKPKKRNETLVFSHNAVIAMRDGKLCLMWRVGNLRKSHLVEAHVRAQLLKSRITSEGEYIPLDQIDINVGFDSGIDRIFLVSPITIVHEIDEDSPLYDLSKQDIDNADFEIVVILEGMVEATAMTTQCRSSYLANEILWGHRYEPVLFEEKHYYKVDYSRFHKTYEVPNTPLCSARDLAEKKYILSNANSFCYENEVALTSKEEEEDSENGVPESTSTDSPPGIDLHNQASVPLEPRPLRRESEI
KCNQ1 inh – inhibitors of human KCNQ1 channel, primary screen, cell-based, thallium flux, high-throughput | B-score at 10 µM | CHO-K1 KCNQ1, FluxOR thallium flux fluorescence; hits give high values | actives 1.3% (n = 310,000) | Potassium voltage-gated channel subfamily KQT member 1 (Homo sapiens), P51787;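 active means compounds whose thallium flux B-score, printed positive for inhibition, exceeds three library SD while starting fluorescence stays within three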;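 further: channel opened by potassium depolarization with thallium stimulus after 20 min compound exposure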
KCNK3 inh conf – retest of human KCNK3 channel inhibitors, confirmation, CHO cells, FluxOR thallium flux, triplicate; shares compounds with KCNK3 inh; FluxOR fluorescence; 0% buffer, 100% carvedilol maximal block; ratio percent of control, % at 10 µM; actives 99% (n = 2,400); AID 651638, 2012;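 active means ratio percent of control, averaged over triplicates, above buffer control mean plus 5 SD, cut at about 64% in these data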;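 further: ratio is the fluorescence rise from min to max over baseline after thallium stimulus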
KCNK3 uninduced – thallium flux inhibition in non-induced cells, primary screen, counter-screen for KCNK3 inhibitor project, cell-based, non-induced KCNK3 line, FluxOR thallium, triplicate; shares compounds with KCNK3 inh; non-induced KCNK3 parental cells; hits give low values; thallium flux ratio (lower = more inhibition) at 10 µM; actives 40% (n = 2,400);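 active means thallium flux ratio, averaged over three wells, more than 5 SD below the buffer control mean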;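 further: host cells are CHO cells without KCNK3 induction; ratio is peak minus trough fluorescence over baseline then normalized to buffer controls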
Active calls of the source: *.

Screening CC(Cc1cccs1)NC(=O)Nc1ccccc1 (centres undefined) returned KCNK9 inh inactive, KCNK3 inh -8.97*, KCNQ1 pot inactive, hERG rescue -6.4, Kir21 block -0.02, KCNQ1 inh inactive, KCNK3 inh conf 90.3* and KCNK3 uninduced inactive.
COC(=O)CS(=O)(=O)c1ccsc1C(=O)Nc1ccc(F)cc1 was read as KCNK9 inh inactive, KCNK3 inh inactive, KCNQ1 pot inactive, hERG rescue -4.7, Kir21 block 2.3 and KCNQ1 inh inactive.
For O=C(Cc1cccs1)Nc1cccc(-c2nc3ccccc3o2)c1 the results were KCNK9 inh inactive, KCNK3 inh -8.75*, KCNQ1 pot inactive, hERG rescue -5.3, Kir21 block -2.67, KCNQ1 inh inactive, KCNK3 inh conf 132.7* and KCNK3 uninduced 0.145*.
For O=C(CN1CCN(c2ncc(C(F)(F)F)cc2Cl)CC1)N1CCN(c2ncc(C(F)(F)F)cc2Cl)CC1 the results were KCNK9 inh inactive, KCNK3 inh inactive, KCNQ1 pot inactive, hERG rescue -10.0, Kir21 block 1.36 and KCNQ1 inh inactive.
For CCN(CC)CCCN(C(=O)c1ccco1)c1nc(-c2ccc(C)cc2)cs1 the results were KCNK9 inh inactive, KCNK3 inh inactive, KCNQ1 pot inactive, hERG rescue -19.8, Kir21 block -0.07 and KCNQ1 inh inactive.
For CCN(CC)c1nc(-c2ccc(C(=O)NN)cc2)nc(-c2ccc(C(=O)NN)cc2)n1 the results were KCNK9 inh inactive, KCNK3 inh -8.82*, KCNQ1 pot inactive, hERG rescue -0.7, Kir21 block -0.37, KCNQ1 inh inactive, KCNK3 inh conf 52.3* and KCNK3 uninduced inactive.
Screening CCOC(=O)c1ccc(NC(=O)CSCc2ccco2)cc1 returned KCNK9 inh inactive, KCNK3 inh -9.17*, KCNQ1 pot inactive, hERG rescue -22.2, Kir21 block -1.6, KCNQ1 inh inactive, KCNK3 inh conf 91.3* and KCNK3 uninduced inactive.
CCOC(=O)c1c(C)[nH]c(C)c1C(=O)COC(=O)[C@@H](NC(=O)c1ccccc1OCC)C(C)C was read as KCNK9 inh inactive, KCNK3 inh -9.09*, KCNQ1 pot inactive, hERG rescue -12.8, Kir21 block 0.14, KCNQ1 inh inactive, KCNK3 inh conf 104.3* and KCNK3 uninduced inactive.
`CCOc1ccc(CCNC(=O)c2nnc(CS(=O)(=O)c3ccccc3)o2)cc1OCC` gave KCNK9 inh inactive, KCNK3 inh inactive, KCNQ1 pot inactive, hERG rescue -4.2, Kir21 block 0.41 and KCNQ1 inh inactive.
COC(=O)c1ccc(NC(=O)c2snnc2-c2ccccc2)cc1 was read as KCNK9 inh inactive, KCNK3 inh inactive, KCNQ1 pot inactive, hERG rescue -13.9, Kir21 block 0.99 and KCNQ1 inh inactive.
C=CCOC(=O)c1cn(CC)c2nc(C)ccc2c1=O was read as KCNK9 inh inactive, KCNK3 inh inactive, KCNQ1 pot inactive, hERG rescue -7.0, Kir21 block 0.06 and KCNQ1 inh inactive.
For CCN(CC)S(=O)(=O)c1ccc(NC(=O)C2CC(=O)N(c3ccc4c(c3)OCCO4)C2)cc1 (centres undefined) the results were KCNK3 inh inactive.
`COc1cccc(CN2CC(C(=O)N3CCCO3)CCC2=O)c1` (centres undefined) gave KCNK9 inh inactive, KCNK3 inh inactive, KCNQ1 pot inactive, hERG rescue -13.1, Kir21 block -1.45 and KCNQ1 inh inactive.
For Cc1cc(-c2ccccc2)nc(Nc2nc3c(C)cccc3c(=O)[nH]2)n1 the results were KCNK3 inh inactive.
Screening Cc1ccc(C)c(CSC2=NCCN2S(=O)(=O)c2ccccc2)c1 returned KCNK9 inh -7.94*, KCNK3 inh -11.2*, KCNQ1 pot inactive, hERG rescue -10.7, Kir21 block -1.7, KCNQ1 inh inactive, KCNK3 inh conf 128.7* and KCNK3 uninduced 0.15*.
For CN(C(=O)c1ccc(COc2ccccc2Cl)o1)c1ccccc1 the results were KCNK9 inh inactive, KCNK3 inh -9.94*, KCNQ1 pot inactive, hERG rescue -2.5, Kir21 block -3.16, KCNQ1 inh inactive, KCNK3 inh conf 82.0* and KCNK3 uninduced inactive.
`c1ccc(-c2nc(NCc3cccnc3)c3ccccc3n2)cc1` gave KCNK9 inh inactive, KCNK3 inh -9.18*, KCNQ1 pot inactive, hERG rescue -15.1, Kir21 block -1.52, KCNQ1 inh inactive, KCNK3 inh conf 110.7* and KCNK3 uninduced 0.15*.
Screening COC(=O)N/N=C/c1cc(N=Nc2ccccc2)ccc1O returned KCNK9 inh -7.17*, KCNK3 inh -10.7*, KCNQ1 pot inactive, hERG rescue -21.9, Kir21 block 0.58, KCNQ1 inh inactive, KCNK3 inh conf 108.7* and KCNK3 uninduced 0.153*.
C=C(C)COc1ccc(-c2[nH]ncc2Oc2ccccc2OCC)c(O)c1 was read as KCNK9 inh inactive, KCNK3 inh inactive, KCNQ1 pot inactive, hERG rescue -13.9, Kir21 block 1.27 and KCNQ1 inh inactive.
Screening CCN(CC)C(=O)CCSc1nnc(-c2ccco2)o1 returned KCNK9 inh inactive, KCNK3 inh inactive, KCNQ1 pot inactive, hERG rescue -5.9, Kir21 block -1.66 and KCNQ1 inh inactive.
Screening CC1=C(C(=O)Nc2cccc(C(=O)NCc3ccccc3C)c2)SCCO1 returned KCNK9 inh -6.63*, KCNK3 inh -8.83*, KCNQ1 pot inactive, hERG rescue -11.4, Kir21 block -0.92, KCNQ1 inh inactive, KCNK3 inh conf 99.7* and KCNK3 uninduced inactive.
`CCCc1nn(-c2cc(Cl)ccc2OC)c2c1C(=O)CC(C)(C)C2` gave KCNK9 inh inactive, KCNK3 inh -10.8*, KCNQ1 pot inactive, hERG rescue -7.9, Kir21 block -1.19, KCNQ1 inh inactive, KCNK3 inh conf 86.7* and KCNK3 uninduced inactive.
